In brackets after ≈: the same amount, converted by molar mass.
What was measured:
Assay type in all cases: functional
[1] = tested on: Staphylococcus aureus; assay: Antibacterial activity against methicillin-sensitive Staphylococcus aureus NCTC 6571
Outline: (§1)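 Broth microdilution in Mueller-Hinton broth. Samples were dissolved in sterile water to 200 µg mL-1 as the working solution and doubling dilutions were made across rows. Plates were incubated at 37 °C and inspected visually, with resazurin added as growth indicator. MIC reported in µg mL-1.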

[2] = tested on: Enterococcus faecalis; assay: Antibacterial activity against Streptococcus faecalis NCTC 775; outline: as §1
[3] = tested on: Mycolicibacterium fortuitum; assay: Antibacterial activity against Mycobacterium fortuitum NCTC 10394; outline: as §1
[4] = tested on: Aspergillus niger; assay: Antifungal activity against Aspergillus niger IMI 149007
Outline: (§2)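 Antifungal microdilution in Sabouraud broth. Test sample at 200 µg mL-1 working solution in sterile water was serially doubled down successive rows. Incubation was at 25 °C, followed by visual growth check and addition of resazurin indicator. Read-out is MIC in µg mL-1.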

[5] = tested on: Candida albicans; assay: Antifungal activity against Candida albicans NCPF 3179; conditions: Candida albicans; read-out: MIC; outline: as §2
[6] = tested on: Staphylococcus aureus; assay: Antibacterial activity against methicillin-resistant Staphylococcus aureus clinical isolate 1
Outline: (§3)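 Broth microdilution MIC against clinical S. aureus isolates (incl. MRSA), run per NCCLS guidelines in 96-well plates. Test sample dissolved in sterile water to a 200 µg mL-1 working concentration, then doubling dilutions in Mueller-Hinton broth. Incubated at 37 °C, growth read visually plus resazurin indicator. MIC reported in µg/mL.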

[7] = tested on: Staphylococcus aureus; assay: Antibacterial activity against methicillin-resistant Staphylococcus aureus clinical isolate 2; outline: as §3
[8] = tested on: Staphylococcus aureus; assay: Antibacterial activity against methicillin-resistant Staphylococcus aureus clinical isolate 3; outline: as §3
[9] = tested on: Staphylococcus aureus; assay: Antibacterial activity against methicillin-resistant Staphylococcus aureus clinical isolate 4; outline: as §3
[10] = tested on: Staphylococcus aureus; assay: Antibacterial activity against methicillin-resistant Staphylococcus aureus clinical isolate 5; outline: as §3
[11] = Staphylococcus aureus, NCTC 6571, read-out: MIC
[12] = Enterococcus faecalis, NCTC 775, read-out: MIC

Row | SMILES | MIC [1, 11] | MIC [2, 12] | MIC [3] | MIC [4] | MIC [5] | MIC [6] | MIC [7] | MIC [8] | MIC [9] | MIC [10] | MIC [1] | MIC [2]
1 | COc1cccc(C(=N)Nc2cc(C(=O)Nc3cc(C(=O)Nc4nc(C(=O)NCCN5CCOCC5)c(C(C)C)s4)n(C)c3)n(C)c2)c1 | > 50 µg/mL | > 50 µg/mL | > 50 µg/mL | > 50 µg/mL | > 50 µg/mL | 16 µg/mL (≈ 23.7 µM) | 64 µg/mL (≈ 94.7 µM) | 32 µg/mL (≈ 47.4 µM) | 32 µg/mL (≈ 47.4 µM) | 32 µg/mL (≈ 47.4 µM) | – | –
2 | COc1ccc(/C=C/c2ccc3cc(C(=O)Nc4cc(C(=O)Nc5cc(C(=O)NCCN6CCOCC6)n(C)c5)n(C)c4)ccc3n2)cc1 | > 50 µg/mL | 25 µg/mL (≈ 37.8 µM) | > 50 µg/mL | 50 µg/mL (≈ 75.6 µM) | > 50 µg/mL | 4 µg/mL (≈ 6.04 µM) | > 64 µg/mL | > 64 µg/mL | > 64 µg/mL | > 64 µg/mL | – | –
3 | CN(C)CCCNC(=O)c1cc(NC(=O)c2cc(NC(=O)c3ccc(/C=C/c4cnc5ccccc5c4)cc3)cn2C)cn1C | 32 µg/mL (≈ 53 µM) | 13 µg/mL (≈ 21.5 µM) | > 50 µg/mL | > 50 µg/mL | > 50 µg/mL | 25 µg/mL (≈ 41.4 µM) | 25 µg/mL (≈ 41.4 µM) | 25 µg/mL (≈ 41.4 µM) | 25 µg/mL (≈ 41.4 µM) | 25 µg/mL (≈ 41.4 µM) | – | –
4 | CC(C)c1sc(NC(=O)c2cc(NC(=O)c3cc(NC=O)cn3C)cn2C)nc1C(=O)NCCN1CCOCC1 | 13 µg/mL (≈ 22.8 µM) | 25 µg/mL (≈ 43.8 µM) | > 50 µg/mL | > 50 µg/mL | > 50 µg/mL | 32 µg/mL (≈ 56.1 µM) | > 64 µg/mL | 64 µg/mL (≈ 112 µM) | 64 µg/mL (≈ 112 µM) | 64 µg/mL (≈ 112 µM) | – | –
5 | COc1cccc(/C=C/c2ccc(C(=O)Nc3cc(C(=O)Nc4nc(C(=O)NCCCN(C)C)c(CCC(C)C)s4)n(C)c3)cc2)c1 | > 50 µg/mL | > 50 µg/mL | > 50 µg/mL | > 50 µg/mL | > 50 µg/mL | 8 µg/mL (≈ 12.2 µM) | 8 µg/mL (≈ 12.2 µM) | 8 µg/mL (≈ 12.2 µM) | 8 µg/mL (≈ 12.2 µM) | 8 µg/mL (≈ 12.2 µM) | – | –
6 | COc1cccc(C(=N)Nc2cc(C(=O)Nc3cc(C(=O)Nc4cc(C(=O)NCCCN5CCOCC5)n(C)c4)n(C)c3)n(C)c2)c1 | > 50 µg/mL | > 50 µg/mL | > 50 µg/mL | > 50 µg/mL | > 50 µg/mL | > 64 µg/mL | > 64 µg/mL | > 64 µg/mL | > 64 µg/mL | > 64 µg/mL | – | –
7 | COc1cccc(C(=O)Nc2cc(C(=O)Nc3cc(C(=O)Nc4nc(C(=O)NCCCN(C)C)c(C(C)C)s4)n(C)c3)n(C)c2)c1 | 25 µg/mL (≈ 38.5 µM) | 25 µg/mL (≈ 38.5 µM) | > 50 µg/mL | > 50 µg/mL | > 50 µg/mL | 16 µg/mL (≈ 24.7 µM) | 32 µg/mL (≈ 49.3 µM) | 32 µg/mL (≈ 49.3 µM) | 32 µg/mL (≈ 49.3 µM) | 32 µg/mL (≈ 49.3 µM) | – | –
8 | Cn1cc(NC(=O)c2cc(NC(=O)c3ccc(/C=C/c4nc5ccccc5o4)cc3)cn2C)cc1C(=O)NCCN1CCOCC1 (stereo in doubt; 79) | – | – | > 50 µg/mL | > 50 µg/mL | > 50 µg/mL | 1 µg/mL (≈ 1.61 µM) | 16 µg/mL (≈ 25.7 µM) | 1 µg/mL (≈ 1.61 µM) | 1 µg/mL (≈ 1.61 µM) | 1 µg/mL (≈ 1.61 µM) | 13 µg/mL (≈ 20.9 µM) | 25 µg/mL (≈ 40.2 µM)
9 | CC(C)CCn1cc(NC(=O)c2cc(NC(=O)c3ccc4c(c3)OCO4)cn2C)cc1C(=O)Nc1cc(C(=O)NCCCN(C)C)n(C)c1 | 50 µg/mL (≈ 74.3 µM) | > 50 µg/mL | > 50 µg/mL | > 50 µg/mL | > 50 µg/mL | 8 µg/mL (≈ 11.9 µM) | 16 µg/mL (≈ 23.8 µM) | 16 µg/mL (≈ 23.8 µM) | 16 µg/mL (≈ 23.8 µM) | 16 µg/mL (≈ 23.8 µM) | – | –
10 | Cn1cc(NC(=O)c2cc(NC(=O)c3cc(/C=C/c4ccc5ccccc5n4)cn3C)cn2C)cc1C(=O)NCCN1CCOCC1 | 13 µg/mL (≈ 20.5 µM) | 13 µg/mL (≈ 20.5 µM) | > 50 µg/mL | > 50 µg/mL | > 50 µg/mL | 4 µg/mL (≈ 6.3 µM) | 64 µg/mL (≈ 101 µM) | 64 µg/mL (≈ 101 µM) | 32 µg/mL (≈ 50.4 µM) | 16 µg/mL (≈ 25.2 µM) | – | –
11 | COc1cccc(/C=C/c2cc(C(=O)Nc3cc(C(=O)Nc4cc(C(=O)NCCCN(C)C)n(C)c4)n(C)c3)n(C)c2)c1 | > 50 µg/mL | 25 µg/mL (≈ 42.7 µM) | > 50 µg/mL | > 50 µg/mL | 50 µg/mL (≈ 85.4 µM) | 32 µg/mL (≈ 54.6 µM) | 32 µg/mL (≈ 54.6 µM) | 32 µg/mL (≈ 54.6 µM) | 32 µg/mL (≈ 54.6 µM) | 32 µg/mL (≈ 54.6 µM) | – | –
12 | CN(C)CCCNC(=O)c1cc(NC(=O)c2cc(NC(=O)c3cc(NC(=N)c4ccc5ccccc5n4)cn3C)cn2C)cn1C | > 50 µg/mL | 50 µg/mL (≈ 80.3 µM) | > 50 µg/mL | 50 µg/mL (≈ 80.3 µM) | 50 µg/mL (≈ 80.3 µM) | > 64 µg/mL | > 64 µg/mL | > 64 µg/mL | > 64 µg/mL | > 64 µg/mL | – | –
13 | CC(C)CCc1sc(NC(=O)c2cc(NC(=O)c3cc(/C=C/c4ccc([N+](=O)[O-])cc4)cn3C)cn2C)nc1C(=O)NCCCN(C)C | > 50 µg/mL | > 50 µg/mL | > 50 µg/mL | > 50 µg/mL | > 50 µg/mL | > 64 µg/mL | > 64 µg/mL | > 64 µg/mL | > 64 µg/mL | > 64 µg/mL | – | –
14 | CSc1ccc(/C=C/c2ccc3cc(C(=O)Nc4cc(C(=O)Nc5cc(C(=O)NCCN6CCOCC6)n(C)c5)n(C)c4)ccc3n2)cc1 | > 50 µg/mL | > 50 µg/mL | > 50 µg/mL | > 50 µg/mL | > 50 µg/mL | 4 µg/mL (≈ 5.9 µM) | > 64 µg/mL | > 64 µg/mL | > 64 µg/mL | > 64 µg/mL | – | –
15 | Cn1cc(NC(=O)c2cc(NC(=O)c3cc(/C=C/c4cnc5ccccc5c4)cn3C)cn2C)cc1C(=O)NCCN1CCOCC1 | > 50 µg/mL | > 50 µg/mL | > 50 µg/mL | > 50 µg/mL | > 50 µg/mL | 4 µg/mL (≈ 6.3 µM) | > 64 µg/mL | > 64 µg/mL | > 64 µg/mL | 16 µg/mL (≈ 25.2 µM) | – | –
16 | COc1cccc(C(=N)Nc2cc(C(=O)Nc3cc(C(=O)Nc4cc(C(=O)NCCc5ccccn5)n(C)c4)n(C)c3)n(C)c2)c1 | 50 µg/mL (≈ 80.4 µM) | > 50 µg/mL | > 50 µg/mL | > 50 µg/mL | > 50 µg/mL | > 64 µg/mL | > 64 µg/mL | > 64 µg/mL | > 64 µg/mL | > 64 µg/mL | – | –
17 | COc1cccc(/C=C/c2ccc(C(=O)Nc3cc(C(=O)Nc4cc(C(=O)NCCN5CCOCC5)n(C)c4)n(C)c3)cc2)c1 | 6 µg/mL (≈ 9.82 µM) | 50 µg/mL (≈ 81.9 µM) | > 50 µg/mL | > 50 µg/mL | > 50 µg/mL | 2 µg/mL (≈ 3.27 µM) | 4 µg/mL (≈ 6.55 µM) | 4 µg/mL (≈ 6.55 µM) | 4 µg/mL (≈ 6.55 µM) | 4 µg/mL (≈ 6.55 µM) | – | –
18 | CC(=N)Nc1cc(C(=O)Nc2cc(C(=O)Nc3nc(C(=O)NCCCN(C)C)c(CCC(C)C)s3)n(C)c2)n(C)c1 | > 50 µg/mL | > 50 µg/mL | > 50 µg/mL | > 50 µg/mL | 50 µg/mL (≈ 85.7 µM) | – | – | – | – | – | – | –
19 | CN(C)CCCNC(=O)c1cc(NC(=O)c2cc(NC(=O)c3cc(/C=C/c4ccc5ccccc5n4)cn3C)cn2C)cn1C | > 50 µg/mL | > 50 µg/mL | > 50 µg/mL | 50 µg/mL (≈ 82.4 µM) | 25 µg/mL (≈ 41.2 µM) | – | – | – | – | – | – | –
